Results on 7 compounds are retold here after PubChem BioAssay.

Molecules are shown by their SMILES. The source made the active and inactive calls.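 The calls were made as follows, unless noted: active = a full or partial loss of lipid-probe fluorescence in the fish gall bladder, intestine or both, judged by eye; inactive = no fluorescence loss, or compound toxic to the fish.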

A short description of experiment [1]: inhibitors of TNFa-induced NFkB p65 translocation, primary screen, imaging, HUVEC, MLSMR starter and 10KST1 sets (AID 438;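 active = inhibition above 20% together with a positive visual image hit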;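 also: compound added about 3h40 before a 20 min TNFalpha stimulation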;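 as to inhibition: signal is the nuclear over cytoplasmic p65 intensity ratio per well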). The note with it: HUVEC TNFa-induced p65 nuclear translocation; cell count: measured here: nuclei count (cytotoxicity indicator), at 2.08 µM; inhibition: at 2 µM, stronger effect = higher value, 0% TNFa-plus-vehicle, 100% no-TNFa wells.
Experiment [2] in a line: endothelial E-selectin expression blockers – imaging, HUVEC, immunofluorescence, MLSMR starter and 10KST1 sets, primary screen (AID 487;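 active = visually confirmed hit in the image check and inhibition above 20%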;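 as to inhibition: signal is fraction of cell area covered by stained E-selectin grains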;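 as to nuclei count: 100% = median nuclei count of all wells on the same plate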). The settings on record: HUVEC TNFalpha-induced E-selectin immunofluorescence imaging, at 2 µM; inhibition: stronger effect = higher value; nuclei count: measured here: cell number, toxicity.
Experiment [3] in a line: Primary imaging screen for DUSP6 inhibitors that restore phospho-Erk in transfected HeLa cells, chemical complementation (AID 609;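 active = compounds giving at least 50% inhibition in the cell-based MKP-3 phosphatase rescue imaging test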;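 as to inhibition: phospho-Erk level distribution per well compared with pooled transfected vehicle control wells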). The settings on record: HeLa MKP-3 transfected, phospho-Erk imaging KS statistic, at 10 µM, cells stimulated with TPA for 15 min.
Experiment [4] has as its target Dual specificity protein phosphatase 6 (Homo sapiens) (UniProt Q16828). The experiment is described as above. The settings on record: HeLa MKP-3 transfected, phospho-Erk imaging KS statistic; at 10 µM; stronger effect = higher value; cells stimulated with TPA for 15 min.
The target of experiment [5] is Voltage-gated potassium channel subunit beta-2 (Rattus norvegicus) (UniProt P62483). The experiment in a line: inhibitors of rat Kvbeta2 reductase activity – biochemical, NADPH fluorescence, primary screen (AID 622;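 active = fluorescence slope higher than the sample average by over 3 SD, cut at about -0.22 in these data, passing the limit was not always enough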;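 also: slope of raw intensity against log time taken from 70 to 1610 s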). The settings on record: recombinant KvBeta, 4-cyanobenzaldehyde reduction, at 10 µM, stronger effect = higher value.
The target is the same in experiment [6]. Nature of the experiment: enhancers of rat Kvbeta2 NADPH turnover – biochemical, NADPH fluorescence, primary screen (AID 623;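 active = NADPH fluorescence slope more negative than the mean of all samples by about 3 SD, 99.7% confidence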;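 also: fluorescence intensity change per second fitted from 20 to 320 s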). The settings on record: Recombinant KvBeta, NADPH fluorescence decrease slope, 10 min; at 10 µM; stronger effect = lower value.
The target in experiment [7] is Alpha-2C adrenergic receptor (Homo sapiens) (UniProt P18825). The experiment in a line: compounds altering alpha2C-coupled GIRK flux – cell-based, HEK293 alpha2C/GIRK1/2, thallium flux, primary screen (AID 624;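 active = fluorescence slope after compound addition differing from the mean of all screened samples at 99.7% confidence, in either direction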;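 also: slope of fluorescence ratio to pre-addition baseline per second over 15 to 24 s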). The note with it: thallium flux BTC fluorescence, at 10 µM, actives lie on both sides.
Experiment [8] is described as follows: inhibitors of larval lipid processing in zebrafish, primary screen, whole organism, PED6 fluorescence, gall bladder and intestine (AID 686).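 Also: larvae 5 to 7 days old with five fish per well; signal comes from phospholipase A2 cleavage of quenched PED6 carried via bile; overnight exposure to compound and PED6 before scoring.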 The note with it: Zebrafish larvae PED6 lipid processing, fluorescence scoring; screened at 20 µM (by protocol). In a few lines:
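Test system – live zebrafish larvae aged 5-7 days, whole organism · Buffer or medium – E3 fish medium · Reagent – quenched phospholipase substrate PED6, 100 nM final, ingested by larvae · Doses – 20 µM single dose · Incubation – overnight compound and PED6 incubation · Technique – visual fluorescence microscopy scoring of gall bladder, gut · Read-out basis – visual per-well fluorescence inhibition score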

Experiment [9] can be described thus: loss of swimming-algae plug formation – whole organism, Chlamydomonas reinhardtii, WT vs cilia-less mutant, absorbance, 96-well, primary screen (AID 463189;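 active = inhibition at or above 50% relative to wild type and mutant plate controls; inactive = inhibition below 50%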;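 also: 0% = wild type cc124 cells in DMSO and 100% = ciliumless bld1 mutant cells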). The settings on record: Chlamydomonas reinhardtii gravitaxis, OD600 absorbance, 2 days; at 10 µM; stronger effect = higher value.
Where [10] appears, read: measured here: cell density z-score.
[11] abbreviates: measured here: nuclear c-Myc green intensity z-score.
Setting [12] is: measured here: nuclear pErk red intensity z-score, stronger effect = higher value.

Alpha-2C adrenergic receptor (Homo sapiens), sequence (P18825 whole entry, looked up): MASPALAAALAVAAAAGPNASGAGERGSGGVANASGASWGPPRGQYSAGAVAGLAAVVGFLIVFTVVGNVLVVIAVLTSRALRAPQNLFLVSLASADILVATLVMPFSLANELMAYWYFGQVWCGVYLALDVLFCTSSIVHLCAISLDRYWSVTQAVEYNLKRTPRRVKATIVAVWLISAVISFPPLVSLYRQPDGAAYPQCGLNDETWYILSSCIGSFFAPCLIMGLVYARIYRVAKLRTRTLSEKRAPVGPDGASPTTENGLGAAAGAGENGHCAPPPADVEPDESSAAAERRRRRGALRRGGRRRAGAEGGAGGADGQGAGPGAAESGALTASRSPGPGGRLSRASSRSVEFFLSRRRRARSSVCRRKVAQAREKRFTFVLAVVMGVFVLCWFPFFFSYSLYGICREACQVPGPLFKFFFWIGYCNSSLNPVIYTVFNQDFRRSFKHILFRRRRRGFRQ
Voltage-gated potassium channel subunit beta-2 (Rattus norvegicus), sequence (P62483 whole entry, looked up): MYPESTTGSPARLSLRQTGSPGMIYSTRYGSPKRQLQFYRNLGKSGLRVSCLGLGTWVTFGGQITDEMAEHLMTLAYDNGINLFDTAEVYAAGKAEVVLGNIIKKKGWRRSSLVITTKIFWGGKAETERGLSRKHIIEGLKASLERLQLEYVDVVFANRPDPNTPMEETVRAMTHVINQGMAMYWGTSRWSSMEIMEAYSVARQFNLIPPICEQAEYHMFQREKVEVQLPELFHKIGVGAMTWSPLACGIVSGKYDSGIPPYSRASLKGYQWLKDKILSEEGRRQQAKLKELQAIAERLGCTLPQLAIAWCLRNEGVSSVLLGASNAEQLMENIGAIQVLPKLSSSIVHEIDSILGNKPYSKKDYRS
Dual specificity protein phosphatase 6 (Homo sapiens), sequence (Q16828 whole entry, looked up): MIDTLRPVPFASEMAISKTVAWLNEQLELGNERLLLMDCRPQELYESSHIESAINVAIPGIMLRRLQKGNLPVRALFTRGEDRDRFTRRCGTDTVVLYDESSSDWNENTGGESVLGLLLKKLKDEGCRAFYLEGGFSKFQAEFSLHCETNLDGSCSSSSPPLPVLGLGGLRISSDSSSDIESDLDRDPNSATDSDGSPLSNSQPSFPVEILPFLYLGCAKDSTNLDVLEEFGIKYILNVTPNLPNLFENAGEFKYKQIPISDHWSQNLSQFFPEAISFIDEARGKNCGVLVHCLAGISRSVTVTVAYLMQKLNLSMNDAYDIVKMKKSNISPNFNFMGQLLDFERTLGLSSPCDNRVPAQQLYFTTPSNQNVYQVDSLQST

Regarding `COc1cccc(C2/C(=C(\O)c3ccc4c(c3)OCCO4)C(=O)C(=O)N2CCN(C)C)c1` (stereo unspecified), the cell count in [1] was 509. Besides, the inhibition (commonly the drop in the measured response relative to a control, in per cent) in experiment [1] is -0.6% (inactive); in [2] it was -108% (inactive); in [4], 17.5% (inactive); in experiment [9], -11.2% (inactive). Besides, the nuclei count in experiment [2] worked out at 138%. Also, the z-score was 1 in experiment [3] (setting [10]), -0.131 in experiment [3] (setting [11]) and -0.387 in [3] (setting [12]). Also, in [5], the fluorescence slope was -0.546 (inactive). Further, the NADPH fluorescence slope in [6] was -3.2e-05 (inactive). For the same compound, the slope in [7] is 0.00546 (inactive). The compound was classed as inactive in [8].
Take `COc1cc(C2C3C(=O)N(c4ccc(F)cc4)C(=O)C3ON2c2ccccc2)ccc1O` (stereo unspecified): in experiment [1], the cell count is 470. Also, the inhibition in experiment [1] is -13.5% (inactive); in [2], -60% (inactive); in experiment [4], -13.3% (inactive); in experiment [9] it was 16.5% (inactive). Also, the nuclei count in [2] worked out at 137%. In addition, the z-score is -1.73 in experiment [3] (setting [10]), -0.628 in experiment [3] (setting [11]) and 0.0709 in experiment [3] (setting [12]). Further, the fluorescence slope in experiment [5] is -0.498 (inactive). For the same compound, the NADPH fluorescence slope in experiment [6] was -3.2e-05 (inactive). For the same compound, in [7], the slope was 0.00461 (inactive). Further, in experiment [8], the result was inactive.
With `CCc1cccc(C)c1N(C(=O)Cn1c(=O)[nH]c2ccccc21)C(C)COC` (stereo unspecified), the cell count in [1] amounted to 362. Further, the inhibition in experiment [1] was -2.1% (inactive); in experiment [2], -33.7% (inactive); in [4], 5.57% (inactive); in experiment [9], 32.6% (inactive). In addition, the nuclei count in experiment [2] came to 97%. Also, the z-score was 0.81 in experiment [3] (setting [10]), -0.372 in [3] (setting [11]) and 0.826 in experiment [3] (setting [12]). In addition, in experiment [5], the fluorescence slope was -0.546 (inactive). Besides, the NADPH fluorescence slope in experiment [6] was -4.3e-07 (inactive). Besides, the slope in experiment [7] was 0.00687 (inactive). Moreover, the call in [8] was inactive.
With `Cn1cc(C(=O)NCN2CCCCC2)c2ccccc21`, in experiment [1], the cell count was found to be 637. For the same compound, the inhibition is -1.9% (inactive) in [1], 33.7% (inactive) in [2], -5.89% (inactive) in [4] and -12.4% (inactive) in experiment [9]. This compound also yielded a nuclei count in [2] of 201%. For the same compound, the z-score was 0.345 in [3] (setting [10]), -0.8 in experiment [3] (setting [11]) and -0.0314 in [3] (setting [12]). Moreover, in experiment [5], the fluorescence slope was -0.45 (inactive). The NADPH fluorescence slope in [6] was -0.000261 (inactive). Moreover, the slope in experiment [7] was 0.00517 (inactive). Further, in experiment [8], the result was inactive.
In the case of `CC1(C)C/C(=C(/C#N)C(N)=O)CCO1`, the cell count in experiment [1] turned out to be 575. The inhibition was -11.9% (inactive) in [1], -42.1% (inactive) in experiment [2], -8.95% (inactive) in experiment [4] and -18.4% (inactive) in experiment [9]. For the same compound, in [2], the nuclei count stood at 110%. The z-score was 0.299 in experiment [3] (setting [10]), 1.82 in experiment [3] (setting [11]) and -0.278 in experiment [3] (setting [12]). Further, in experiment [5], the fluorescence slope was -0.392 (inactive). The NADPH fluorescence slope in experiment [6] is 4.5e-06 (inactive). The slope in experiment [7] was 0.00848 (inactive). Also, in experiment [8], the compound was classed as inactive.
In the case of `O=C(c1ccc(=O)oc1)N1CCOCC1`, the cell count in experiment [1] stood at 357. For the same compound, the inhibition in experiment [1] was -5.3% (inactive); in experiment [2] it was -8.3% (inactive); in [4], -6.59% (inactive); in experiment [9], 25% (inactive). The compound further registered a nuclei count in [2] of 167%. Moreover, the z-score is 1.26 in experiment [3] (setting [10]), -0.649 in [3] (setting [11]) and 0.718 in [3] (setting [12]). For the same compound, the fluorescence slope in experiment [5] was -0.46 (inactive). In experiment [6], the NADPH fluorescence slope is -0.000126 (inactive). Besides, the slope in [7] is 0.0053 (inactive). For the same compound, the compound was called inactive in experiment [8].
For the compound `CCn1cc(C(=O)NCCc2ccccc2)c(=O)c2cc(F)c(N3CCN(C)CC3)cc21`, the cell count in [1] amounted to 483. Besides, the inhibition is -8.4% (inactive) in experiment [1], -187% (inactive) in experiment [2], -8.95% (inactive) in experiment [4] and 23.3% (inactive) in experiment [9]. Moreover, the nuclei count in experiment [2] is 186%. In addition, the z-score is -0.562 in experiment [3] (setting [10]), 1.62 in experiment [3] (setting [11]) and 1.38 in [3] (setting [12]). In [5], the fluorescence slope was -0.321 (inactive). Also, the NADPH fluorescence slope in experiment [6] was -1.5e-05 (inactive). For the same compound, the slope in experiment [7] was 0.00526 (inactive). In [8], the compound was called inactive.
